Test results: ChEMBL document CHEMBL1151472, “In vitro interactions between tacrolimus and azoles against Candida albicans determined by different methods” (2008)
In brackets after ≈: the same amount, converted by molar mass.

Columns and labels:
Type in all cases: functional
[1] = tested on: Candida albicans; test: Antimicrobial activity against azole-susceptible Candida albicans isolate CA12 co-treated with calcineurin signaling inhibitor tacrolimus after 48 hrs by microdilution checkerboard technique; settings: isolate CA12, 48 h
Method in brief: (§1)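 Checkerboard microdilution in MOPS-buffered RPMI 1640 (pH 7.0, 2% dextrose) with 2.5 × 10^3 CFU/ml for 48 h at 35°C. Final FK506 was 0.002–0.125 μg/ml. Azole finals were FLC 0.125–128 μg/ml, and ITR and VRC 0.008–8 μg/ml. MIC80 is an 80% OD492 decrease vs drug-free control. Interaction was scored by FICI (synergy ≤0.5, antagonism >4) and by ΔE from triplicates.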

[2] = tested on: Candida albicans; test: Antimicrobial activity against azole-resistant Candida albicans isolate CA10 assessed as growth at 2 ug/ml cotreated with 0.063 ug/ml calcineurin signaling inhibitor tacrolimus after 48 hrs by microdilution checkerboard technique relative to control; set-up: scale not given: the % may be the effect or the level left
Method in brief: (§2)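 Checkerboard microdilution in MOPS-buffered RPMI 1640 (pH 7.0, 2% dextrose). Final ranges: azole 0.125–128 μg/ml (FLC) or 0.008–8 μg/ml (ITR, VRC), tacrolimus 0.002–0.125 μg/ml; solvent 1% in single-drug wells. Inoculum 2.5 × 10^3 CFU/ml, 35°C, 48 h. Growth % = background-subtracted OD492 of each well / drug-free well. Triplicate on different days.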

[3] = tested on: Candida albicans; test: Antimicrobial activity against azole-susceptible Candida albicans isolate CA14 after 48 hrs by broth microdilution method; settings: isolate CA14, 48 h
Method in brief: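 CLSI M27-A2 broth microdilution was run in RPMI 1640 (pH 7.0, 2% dextrose, 0.165 M MOPS). Inoculum was 2.5 × 10^3 CFU/ml, incubated 35°C for 48 h without shaking. Plates were read visually (0–5 scale) and at OD 492 nm. MIC80 = lowest concentration giving an 80% absorbance decrease vs drug-free control. Triplicate.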

[4] = tested on: Candida albicans; test: Antimicrobial activity against azole-resistant Candida albicans isolate CA10 assessed as growth at 0.031 ug/ml after 48 hrs by microdilution checkerboard technique relative to control
Method in brief: (§3)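 Checkerboard microdilution in RPMI 1640 (pH 7.0, 2% dextrose, 0.165 M MOPS). Azole dilutions run along columns and FK506 along rows, at 4× final concentration. Final inoculum 2.5 × 10^3 CFU/ml from Sabouraud-subcultured cells. Incubated 35°C for 48 h; OD read at 492 nm. Background from microorganism-free plates subtracted. Growth % = well OD / drug-free well OD. Triplicate on different days, values averaged.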

[5] = tested on: Candida albicans; test: Antimicrobial activity against azole-resistant Candida albicans isolate CA10 assessed as growth at 0.125 ug/ml co-treated with 0.016 ug/ml calcineurin signaling inhibitor tacrolimus after 48 hrs by microdilution checkboard technique relative to control; set-up: scale not given: the % may be the effect or the level left; method in brief: as §2
[6] = tested on: Candida albicans; test: Antimicrobial activity against azole-resistant Candida albicans isolate CA10 assessed as growth at 128 ug/ml cotreated with 0.002 ug/ml calcineurin signaling inhibitor Tacrolimus after 48 hrs by microdilution checkboard technique relative to control; set-up: scale not given: the % may be the effect or the level left; method in brief: as §2
[7] = tested on: Candida albicans; test: Antimicrobial activity against azole-resistant Candida albicans isolate CA16 cotreated with calcineurin signaling inhibitor Tacrolimus after 48 hrs by microdilution checkerboard technique; settings: isolate CA16, 48 h; method in brief: as §1
[8] = tested on: Candida albicans; test: Antimicrobial activity against azole-resistant Candida albicans isolate CA15 cotreated with calcineurin signaling inhibitor Tacrolimus after 48 hrs by microdilution checkerboard technique; settings: isolate CA15, 48 h; method in brief: as §1
[9] = tested on: Candida albicans; test: Antimicrobial activity against azole-resistant Candida albicans isolate CA10 assessed as growth at 8 ug/ml after 48 hrs by microdilution checkerboard technique relative to control
Method in brief: (§4)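 CA10 in RPMI 1640 with 2% dextrose and 0.165 M MOPS, pH 7.0. Checkerboard used twofold dilutions, with azole alone in row H and the drug-free growth control in well H1. Final inoculum was 2.5 × 10^3 CFU/ml, incubated 35°C for 48 h, with OD read at 492 nm. Growth % = background-subtracted well OD / drug-free well OD. Run in triplicate on different days.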

[10] = tested on: Candida albicans; test: Antimicrobial activity against azole-resistant Candida albicans isolate CA10 assessed as growth at 16 ug/ml co-treated with 0.002 ug/ml calcineurin signaling inhibitor tacrolimus after 48 hrs by microdilution checkboard technique relative to control; set-up: scale not given: the % may be the effect or the level left; method in brief: as §2
[11] = tested on: Candida albicans; test: Antimicrobial activity against azole-resistant Candida albicans isolate CA10 assessed as growth at 4 ug/ml cotreated with 0.125 ug/ml calcineurin signaling inhibitor Tacrolimus after 48 hrs by microdilution checkboard technique relative to control; set-up: scale not given: the % may be the effect or the level left; method in brief: as §4
[12] = tested on: Candida albicans; test: Antimicrobial activity against azole-resistant Candida albicans isolate CA10 assessed as growth at 64 ug/ml cotreated with 0.004 ug/ml calcineurin signaling inhibitor Tacrolimus after 48 hrs by microdilution checkboard technique relative to control; set-up: scale not given: the % may be the effect or the level left; method in brief: as §4
[13] = tested on: Candida albicans; test: Antimicrobial activity against azole-resistant Candida albicans isolate CA10 assessed as growth at 8 ug/ml cotreated with 0.016 ug/ml calcineurin signaling inhibitor Tacrolimus after 48 hrs by microdilution checkboard technique relative to control; set-up: scale not given: the % may be the effect or the level left; method in brief: as §4
[14] = tested on: Candida albicans; test: Antimicrobial activity against azole-resistant Candida albicans isolate CA10 assessed as growth at 32 ug/ml co-treated with 0.125 ug/ml calcineurin signaling inhibitor tacrolimus after 48 hrs by microdilution checkboard technique relative to control; set-up: scale not given: the % may be the effect or the level left; method in brief: as §4
[15] = tested on: Candida albicans; test: Antimicrobial activity against azole-resistant Candida albicans isolate CA10 assessed as growth at 0.25 ug/ml cotreated with 0.125 ug/ml calcineurin signaling inhibitor Tacrolimus after 48 hrs by microdilution checkboard technique relative to control; set-up: scale not given: the % may be the effect or the level left; method in brief: as §3
[16] = tested on: Candida albicans; test: Antimicrobial activity against azole-resistant Candida albicans isolate CA10 assessed as growth at 32 ug/ml co-treated with 0.008 ug/ml calcineurin signaling inhibitor tacrolimus after 48 hrs by microdilution checkboard technique relative to control; set-up: scale not given: the % may be the effect or the level left; method in brief: as §4
[17] = tested on: Candida albicans; test: Antimicrobial activity against azole-resistant Candida albicans isolate CA10 assessed as growth at 8 ug/ml cotreated with 0.063 ug/ml calcineurin signaling inhibitor tacrolimus after 48 hrs by microdilution checkerboard technique relative to control; set-up: scale not given: the % may be the effect or the level left; method in brief: as §4
[18] = tested on: Candida albicans; test: Antimicrobial activity against azole-resistant Candida albicans isolate CA10 assessed as growth at 128 ug/ml cotreated with 0.016 ug/ml calcineurin signaling inhibitor tacrolimus after 48 hrs by microdilution checkerboard technique relative to control; set-up: scale not given: the % may be the effect or the level left; method in brief: as §2
[19] = tested on: Candida albicans; test: Antimicrobial activity against azole-resistant Candida albicans isolate CA10 after 48 hrs by broth microdilution method; settings: isolate CA10, 48 h
Method in brief: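 Broth microdilution per CLSI M27-A2 in RPMI 1640 (pH 7.0, 2% dextrose, 0.165 M MOPS), final inoculum 2.5 × 10^3 CFU/ml; 35°C without shaking for 48 h. Read visually (0–5 scale) and by OD 492 nm; MIC80 = lowest concentration giving 80% drop in absorbance versus drug-free control. Triplicate.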

[20] = tested on: Candida albicans; test: Antimicrobial activity against azole-resistant Candida albicans isolate CA10 assessed as growth at 0.125 ug/ml cotreated with 0.063 ug/ml calcineurin signaling inhibitor Tacrolimus after 48 hrs by microdilution checkboard technique relative to control; set-up: scale not given: the % may be the effect or the level left; method in brief: as §2
[21] = tested on: Candida albicans; test: Antimicrobial activity against azole-resistant Candida albicans isolate CA10 assessed as growth at 8 ug/ml cotreated with 0.031 ug/ml calcineurin signaling inhibitor tacrolimus after 48 hrs by microdilution checkerboard technique relative to control; set-up: scale not given: the % may be the effect or the level left; method in brief: as §3

`OC(Cn1cncn1)(Cn1cncn1)c1ccc(F)cc1F` [FLUCONAZOLE] gave an MIC [1] of 2 µg/mL, an Activity [2] of 13% and an MIC [3] of 0.5 µg/mL (≈ 1.63 µM). The Activity [4] was 93%, the Activity [5] was 38% and the Activity [6] was 44%. For the same compound, the MIC [7] was 0.5 µg/mL, the MIC [8] was 0.5 µg/mL and the Activity [9] was 55%. The Activity [10] was 35%, the Activity [11] was 5% and the Activity [12] was 27%. The Activity [13] was 19%, the Activity [14] was 0% and the Activity [15] was 7%. The Activity [16] was 25%, the Activity [17] was 12% and the Activity [18] was 18%. For the same compound, the MIC [19] was 256 µg/mL (≈ 836 µM), the Activity [20] was 27% and the Activity [21] was 18%.
